Laboratory results reported in ChEMBL document CHEMBL1938272 (Bioorg Med Chem, 2012).

Key:
[1] = molecular target: NAD(P)H dehydrogenase [quinone] 1 (Mus musculus) (UniProt Q64669); assay: Induction of QR1-mediated cytoprotective activity in mouse Hepa-1c1c7 cells at 50 uM assessed as cell survival; format: cell-based
[2] = molecular target: NAD(P)H dehydrogenase [quinone] 1 (Mus musculus) (UniProt Q64669); assay: Induction of QR1 activity in mouse TAOc1 mutant Hepa cells using MTT as substrate by spectrophotometry; format: cell-based
[3] = molecular target: NAD(P)H dehydrogenase [quinone] 1 (Mus musculus) (UniProt Q64669); assay: Induction of QR1-mediated cytoprotective activity in mouse TAOc1 mutant Hepa cells at 50 uM assessed as cell survival; format: cell-based
[4] = molecular target: NAD(P)H dehydrogenase [quinone] 1 (Mus musculus) (UniProt Q64669); assay: Induction of QR1 activity in mouse BPrc1 cells using MTT as substrate by spectrophotometry; format: cell-based
[5] = molecular target: NAD(P)H dehydrogenase [quinone] 1 (Mus musculus) (UniProt Q64669); assay: Induction of QR1-mediated cytoprotective activity in mouse BPrc1 cells at 50 uM assessed as cell survival; format: cell-based
[6] = test system: Radical scavenging activity; assay: Antioxidant activity assessed as DPPH free radical scavenging activity at 400 uM after 30 mins by spectrophotometry; format: functional
RAW264.7 [7] = assay: Antiinflammatory activity in mouse RAW264.7 cells assessed as inhibition of LPS-induced NO production preincubated for 30 mins before LPS challenge measured after 24 hrs by Griess method; format: functional, cell-based
Aromatase [8] = molecular target: T1, Aromatase (Homo sapiens, UniProt P11511); settings: 2 h, read-out: Imax
T1 sequence (P11511 whole entry): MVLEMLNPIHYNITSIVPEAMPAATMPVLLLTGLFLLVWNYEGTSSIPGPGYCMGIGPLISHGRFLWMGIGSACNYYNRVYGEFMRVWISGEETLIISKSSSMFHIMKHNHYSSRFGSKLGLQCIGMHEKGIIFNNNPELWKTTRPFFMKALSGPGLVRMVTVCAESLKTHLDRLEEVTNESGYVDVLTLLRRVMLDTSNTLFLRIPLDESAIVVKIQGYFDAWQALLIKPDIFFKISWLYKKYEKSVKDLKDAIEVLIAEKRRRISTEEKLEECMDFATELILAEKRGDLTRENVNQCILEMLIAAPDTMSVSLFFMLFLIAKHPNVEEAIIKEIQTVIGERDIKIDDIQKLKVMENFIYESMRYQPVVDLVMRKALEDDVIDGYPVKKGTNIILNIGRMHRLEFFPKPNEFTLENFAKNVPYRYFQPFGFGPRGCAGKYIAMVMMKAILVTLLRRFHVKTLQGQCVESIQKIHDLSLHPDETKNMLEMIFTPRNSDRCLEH

Aromatase [9] = molecular target: T1, Aromatase
RAW264.7 [10] = assay: Antiinflammatory activity in mouse RAW264.7 cells assessed as inhibition of LPS-induced NO production at 40 uM preincubated for 30 mins before LPS challenge by Griess method
[11] = molecular target: NAD(P)H dehydrogenase [quinone] 1 (Mus musculus) (UniProt Q64669); assay: Induction of QR1 activity in mouse Hepa-1c1c7 cells using MTT as substrate by spectrophotometry; format: cell-based
Procedure, shortened: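 Mouse hepatoma Hepa 1c1c7 cells were incubated with compound, then permeabilised with digitonin. QR1 activity was read as MTT reduction to formazan at 595 nm, with crystal violet total protein run in parallel. Induction ratio is activity versus control; CD is the concentration doubling activity, derived only when the ratio is above 2.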

HEK293 = assay: Inhibition of TNFalpha-activated NF-kappaB expressed in HEK293 cells at 50 uM by luciferase reporter gene assay; format: cell-based
MCF7 = assay: Antiproliferative activity against human MCF7 cells after 72 hrs by SRB assay; format: functional, cell-based; settings: MCF7, 72 h
Procedure, shortened: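 MCF-7 breast cancer cells exposed to serially diluted compounds (DMSO) for 72 h at 37 °C in CO2 incubator; fixed with 10% trichloroacetic acid, stained with 0.4% SRB, OD read at 515 nm. Zero-day control of 1 × 10^4 cells per well processed after 30 min. Survival = (OD test − OD zero-day)/(OD control − OD zero-day) × 100; IC50 from survival.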

[12] = Inhibition of TNFalpha-activated NF-kappaB expressed in HEK293 cells by luciferase reporter gene assay; format: cell-based
Aromatase [13] = molecular target: T1, Aromatase; assay: Ratio of trans-resveratrol IC50 to compound IC50 for human aromatase

Chain of NAD(P)H dehydrogenase [quinone] 1 (Mus musculus) (Q64669 whole entry): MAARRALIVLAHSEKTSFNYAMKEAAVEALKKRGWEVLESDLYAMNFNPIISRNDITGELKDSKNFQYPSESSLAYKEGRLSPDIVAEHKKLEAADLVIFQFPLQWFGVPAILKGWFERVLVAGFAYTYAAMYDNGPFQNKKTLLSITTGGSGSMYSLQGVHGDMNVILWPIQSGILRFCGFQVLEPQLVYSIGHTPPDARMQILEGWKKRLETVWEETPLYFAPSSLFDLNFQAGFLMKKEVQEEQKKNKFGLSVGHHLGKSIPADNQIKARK

## Ic1ccccc1-c1nsc(-c2ccccc2I)n1
[1]
  Survival: 48.8%
[2]
  CD: 6.3 µM
[3]
  Survival: 69.8%
[4]
  CD: 8.1 µM
[5]
  Survival: 95.1%
[6]
  inhibition: 3.4%
RAW264.7 [7]
  IC50: 30 µM
Aromatase [8]
  inhibition at 50 µM: 39.4%
Aromatase [9]
  IC50: > 50 µM
RAW264.7 [10]
  inhibition at 40 µM: 30%

## Cc1cc(Cl)ccc1-c1nsc(-c2ccc(Cl)cc2C)n1
[11]
  CD: 0.44 µM
[1]
  Survival: 77.3%
[2]
  CD: 3.8 µM
[3]
  Survival: 71%
[4]
  CD: 2.8 µM
[5]
  Survival: 94.7%
HEK293
  inhibition: 0%
[6]
  inhibition: 3.7%
MCF7
  IC50: 39.5 µM
Aromatase [8]
  inhibition at 50 µM: 35.3%
Aromatase [9]
  IC50: > 50 µM
RAW264.7 [10]
  inhibition at 40 µM: 10.1%

## Cc1c(Cl)cccc1-c1nsc(-c2cccc(Cl)c2C)n1
[11]
  CD: 4 µM
[1]
  Survival: 96%
[2]
  CD: 48.7 µM
[3]
  Survival: 68%
[4]
  CD: 38.2 µM
[5]
  Survival: 100%
HEK293
  inhibition: 20.3%
[6]
  inhibition: 2.3%
MCF7
  IC50: 30.3 µM
Aromatase [8]
  inhibition at 50 µM: 19.8%
Aromatase [9]
  IC50: > 50 µM
RAW264.7 [10]
  inhibition at 40 µM: 24.5%

## Clc1ccccc1-c1nsc(-c2ccccc2Cl)n1
[1]
  Survival: 75.2%
[2]
  CD: 44.3 µM
[3]
  Survival: 100%
[4]
  CD: 34.6 µM
[5]
  Survival: 83.8%
[6]
  inhibition: 2.8%
MCF7
  IC50: 35.8 µM
Aromatase [8]
  inhibition at 50 µM: 49.7%
Aromatase [9]
  IC50: > 50 µM
RAW264.7 [10]
  inhibition at 40 µM: -5.9%

## COc1cccc(-c2nsc(-c3cccc(OC)c3)n2)c1
[11]
  CD: 4.03 µM
[1]
  Survival: 63.7%
[3]
  Survival: 76.3%
[5]
  Survival: 97.1%
HEK293
  inhibition: 93.9%
[12]
  IC50: 0.4 µM
[6]
  inhibition: -2.1%
MCF7
  IC50: 24.2 µM
Aromatase [8]
  inhibition at 50 µM: 26.6%
Aromatase [9]
  IC50: > 50 µM
RAW264.7 [10]
  inhibition at 40 µM: 17.6%

## Oc1cccc(-c2nsc(-c3cccc(O)c3)n2)c1
[1]
  Survival: 4%
[3]
  Survival: 63.7%
[5]
  Survival: 94.3%
[12]
  IC50: 38.1 µM
Aromatase [8]
  inhibition at 50 µM: 24.4%
Aromatase [9]
  IC50: > 50 µM
RAW264.7 [10]
  inhibition at 40 µM: 47.4%

## Cc1cccc(-c2nsc(-c3cccc(C)c3)n2)c1
[11]
  CD: 4 µM
[1]
  Survival: 33.7%
[3]
  Survival: 94.9%
[5]
  Survival: 100%
[12]
  IC50: 0.8 µM
[6]
  inhibition: 1.9%
MCF7
  IC50: 22.1 µM
Aromatase [8]
  inhibition at 50 µM: 32.9%
Aromatase [9]
  IC50: > 50 µM
RAW264.7 [10]
  inhibition at 40 µM: 0.9%

## c1ccc(-c2nsc(-c3ccccc3)n2)cc1
[1]
  Survival: 50.3%
[2]
  CD: 18.6 µM
[3]
  Survival: 85.9%
[4]
  CD: 49.7 µM
[5]
  Survival: 77.8%
[12]
  IC50: 47.4 µM
MCF7
  IC50: 24.4 µM
Aromatase [8]
  inhibition at 50 µM: 60.2%
Aromatase [9]
  IC50: > 50 µM
RAW264.7 [10]
  inhibition at 40 µM: 55.7%

## Oc1ccc(/C=C\c2cc(O)cc(O)c2)cc1
[1]
  Survival: 89.3%
[3]
  Survival: 100%
[4]
  CD: 49.7 µM
[5]
  Survival: 77.8%

## Brc1cccc(-c2nsc(-c3cccc(Br)c3)n2)c1
[11]
  CD: 0.059 µM
[1]
  Survival: 79.3%
[2]
  CD: 2.5 µM
[3]
  Survival: 77.7%
[4]
  CD: 6.5 µM
[5]
  Survival: 92.3%
HEK293
  inhibition: 0%
[6]
  inhibition: 1%
MCF7
  IC50: 31 µM
Aromatase [8]
  inhibition at 50 µM: 48.4%
Aromatase [9]
  IC50: > 50 µM
RAW264.7 [10]
  inhibition at 40 µM: 22.8%

## Oc1ccc(-c2nsc(-c3ccc(O)cc3)n2)cc1
[1]
  Survival: 36.5%
[12]
  IC50: 19.3 µM
[6]
  inhibition: 3.4%
MCF7
  IC50: 4.7 µM
RAW264.7 [7]
  IC50: 13.5 µM
Aromatase [8]
  inhibition at 50 µM: 50.4%
Aromatase [9]
  IC50: > 50 µM
RAW264.7 [10]
  inhibition at 40 µM: 93.7%

## Clc1ccc(Cl)c(-c2nsc(-c3cc(Cl)ccc3Cl)n2)c1
[1]
  Survival: 88.1%
[2]
  CD: 41 µM
[3]
  Survival: 82.8%
[4]
  CD: 44.5 µM
[5]
  Survival: 94.7%
[6]
  inhibition: 1%
MCF7
  IC50: 17.8 µM
Aromatase [8]
  inhibition at 50 µM: 16.6%
Aromatase [9]
  IC50: > 50 µM
RAW264.7 [10]
  inhibition at 40 µM: 17.9%

## c1cc(-c2nsc(-c3ccncc3)n2)ccn1
[1]
  Survival: 86.6%
HEK293
  inhibition: 7.2%
[6]
  inhibition: -35.6%
Aromatase [13]
  Ratio IC50: 30
Aromatase [8]
  inhibition at 50 µM: 98%
Aromatase [9]
  IC50: 0.8 µM
RAW264.7 [10]
  inhibition at 40 µM: 0.9%

## Nc1ccc(-c2nsc(-c3ccc(N)cc3)n2)cc1
[1]
  Survival: 66.1%
[12]
  IC50: 7.6 µM
MCF7
  IC50: 30.8 µM
RAW264.7 [7]
  IC50: 23.3 µM
Aromatase [8]
  inhibition at 50 µM: 70.4%
Aromatase [9]
  IC50: 26.5 µM

## Ic1cccc(-c2nsc(-c3cccc(I)c3)n2)c1
[11]
  CD: 3.1 µM
[1]
  Survival: 103%
[3]
  Survival: 73.6%
[5]
  Survival: 77.3%
HEK293
  inhibition: 0%
[6]
  inhibition: 14.3%
MCF7
  IC50: 37.1 µM
Aromatase [8]
  inhibition at 50 µM: 30.6%
Aromatase [9]
  IC50: > 50 µM
RAW264.7 [10]
  inhibition at 40 µM: 15.6%

## c1cncc(-c2nsc(-c3cccnc3)n2)c1
[11]
  CD: 53.1 µM
[1]
  Survival: 73.5%
[3]
  Survival: 71.6%
[5]
  Survival: 87.8%
HEK293
  inhibition: 30.9%
Aromatase [13]
  Ratio IC50: 125
Aromatase [8]
  inhibition at 50 µM: 97.2%
Aromatase [9]
  IC50: 0.2 µM
RAW264.7 [10]
  inhibition at 40 µM: 1.3%

## Cc1ccc(Cl)cc1-c1nsc(-c2cc(Cl)ccc2C)n1
[11]
  CD: 0.47 µM
[1]
  Survival: 37.9%
[2]
  CD: 2 µM
[3]
  Survival: 80.2%
[4]
  CD: 4.4 µM
[5]
  Survival: 91.5%
HEK293
  inhibition: 29.7%
[6]
  inhibition: 1.3%
MCF7
  IC50: 29 µM
Aromatase [8]
  inhibition at 50 µM: 22%
Aromatase [9]
  IC50: > 50 µM
RAW264.7 [10]
  inhibition at 40 µM: 25.9%
